Measured values from ChEMBL document CHEMBL1153436, “2-Pyridyl P1'-substituted symmetry-based human immunodeficiency virus protease inhibitors (A-792611 and A-790742) with potential for convenient dosing and reduced side effects” (J Med Chem, 2009).

How the values were obtained:
[1] = test system: Human immunodeficiency virus 1; experiment: Fold resistance, ratio of EC50 for HIV1 bearing protease gene with A17 mutation to EC50 for wild-type HIV1 pNL4-3; assay type: functional
Outline: (§1)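 HIV-1 A17 mutant clone carrying protease mutations L10F, V32I, M46I, I47V, Q58E and I84V, generated by in vitro serial passage under LPV/RTV. EC50 was determined in MT-4 cells. Wild-type reference strain was HIV-1 pNL4-3.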

[2] = test system: Human immunodeficiency virus 1; experiment: Antiviral activity against wild-type HIV1 pNL4-3 infected in human MT4 cells after 5 days by MTT assay in presence of 50% human serum; assay type: functional, organism-based; settings: Human immunodeficiency virus 1, MT4, 120 h
[3] = test system: Human immunodeficiency virus 1; experiment: Antiviral activity against HIV1 bearing protease gene with A17 mutation infected in human MT4 cells after 5 days by MTT assay; assay type: functional, organism-based; settings: Human immunodeficiency virus 1, MT4, 120 h; outline: as §1
[4] = test system: Human immunodeficiency virus 1; experiment: Antiviral activity against wild-type HIV1 pNL4-3 infected in human MT4 cells after 5 days by MTT assay; assay type: functional, organism-based; settings: Human immunodeficiency virus 1, MT4, 120 h
[5] = Clearance in Sprague-Dawley rat at 5 mg/kg, iv; assay type: ADME, organism-based; design: dose 5 mg/kg, route intravenous; settings: in vivo
Outline: (§2)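 Male Sprague-Dawley-derived rats (n = 3) dosed iv or by oral gavage with 5 mg/mL solutions in 5% dextrose containing 20% ethanol, 30% propylene glycol and methanesulfonic acid equivalents. Plasma was sampled at 10 time points over 8 h, extracted into ethyl acetate/hexane and analysed by reversed-phase HPLC with internal standard. AUC in µg·h/mL.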

[6] = AUC in Sprague-Dawley rat at 5 mg/kg, po; assay type: ADME, organism-based; design: dose 5 mg/kg, route oral; settings: plasma; outline: as §2
[7] = Oral bioavailability in Sprague-Dawley rat at 5 mg/kg; assay type: ADME, organism-based; settings: in vivo; outline: as §2
[8] = Half life in Sprague-Dawley rat at 5 mg/kg, iv; assay type: ADME, organism-based; design: dose 5 mg/kg, route intravenous; settings: in vivo; outline: as §2
[9] = AUC in Sprague-Dawley rat at 5 mg/kg, po in presence of ritonavir; assay type: ADME, organism-based; design: dose 5 mg/kg, route oral; settings: plasma; outline: as §2

Row | Structure (SMILES) | Ratio EC50 [1] | EC50 [2] [nM] | EC50 [3] [nM] | EC50 [4] [nM] | clearance [5] [mL/min/kg] | AUC [6] [ng·h/mL] | bioavailability [7] [%] | half-life [8] [min] | AUC [9] [ng·h/mL]
1 | COC(=O)N[C@H](C(=O)N[C@H](Cc1ccc(-c2ccccn2)cc1)C[C@H](O)[C@H](Cc1ccccc1)NC(=O)[C@@H](N1CCN(Cc2cccc(C)n2)C1=O)C(C)(C)C)C(C)(C)C | 4 | 27 | 21 | 5 | – | – | – | – | –
2 | COC(=O)N[C@H](C(=O)N[C@H](Cc1ccc(-c2ccccn2)cc1)C[C@H](O)[C@H](Cc1ccccc1)NC(=O)[C@@H](N1CCN(Cc2cccc(C(C)(C)C)n2)C1=O)C(C)(C)C)C(C)(C)C | 10 | 311 | 151 | 15 | – | – | – | – | –
3 | COC(=O)N[C@H](C(=O)N[C@@H](Cc1ccc(-c2ccccn2)cc1)[C@@H](O)C[C@H](Cc1ccccc1)NC(=O)[C@@H](N1CCN(Cc2csc(C(C)C)n2)C1=O)C(C)(C)C)C(C)(C)C | 1 | 13 | – | 1 | – | – | – | – | –
4 | COC(=O)N[C@H](C(=O)N[C@@H](Cc1ccc(-c2ccccn2)cc1)[C@@H](O)C[C@H](Cc1ccccc1)NC(=O)[C@@H](N1CCN(Cc2ccccc2)C1=O)C(C)(C)C)C(C)(C)C | 4 | 10 | 4 | 1 | – | – | – | – | –
5 | COC(=O)N[C@H](C(=O)N[C@@H](Cc1ccc(-c2ccccn2)cc1)C[C@H](O)[C@H](Cc1ccccc1)NC(=O)[C@@H](N1CCN(Cc2csc(-c3cccnc3)n2)C1=O)C(C)(C)C)C(C)(C)C | 1 | 26 | – | 8 | 34.2 | 20 | 0.8 | 42 | 120
6 | COC(=O)N[C@H](C(=O)N[C@@H](Cc1ccc(-c2ccccn2)cc1)C[C@H](O)[C@H](Cc1ccccc1)NC(=O)[C@@H](N1CCN(Cc2cccc(OC)c2)C1=O)C(C)(C)C)C(C)(C)C | 4 | 65 | 53 | 14 | – | – | – | – | –
7 | COC(=O)N[C@H](C(=O)N[C@@H](Cc1ccc(-c2ccccn2)cc1)C[C@H](O)[C@H](Cc1ccccc1)NC(=O)[C@@H](N1CCN(Cc2ccc(N)cc2)C1=O)C(C)(C)C)C(C)(C)C | 3 | 63 | 30 | 10 | – | – | – | – | –
8 | COC(=O)N[C@H](C(=O)N[C@@H](Cc1ccc(-c2ccccn2)cc1)C[C@H](O)[C@H](Cc1ccccc1)NC(=O)[C@@H](N1CCN(Cc2nc3ccccc3n2C)C1=O)C(C)(C)C)C(C)(C)C | <1 | 346 | 32 | 140 | – | – | – | – | –
9 | COC(=O)N[C@H](C(=O)N[C@H](Cc1ccc(-c2ccccn2)cc1)C[C@H](O)[C@H](Cc1ccccc1)NC(=O)[C@@H](N1CCN(Cc2csc(C)n2)C1=O)C(C)(C)C)C(C)(C)C | 4 | 15 | 12 | 3 | 31 | 160 | 5.9 | 24 | 1980
10 | COC(=O)N[C@H](C(=O)N[C@@H](Cc1ccc(-c2ccccn2)cc1)[C@@H](O)C[C@H](Cc1ccccc1)NC(=O)[C@@H](N1CCN(Cc2csc(-c3cccnc3)n2)C1=O)C(C)(C)C)C(C)(C)C | <1 | 18 | 1 | 2 | 46.7 | 30 | 1.6 | 48 | 260
11 | COC(=O)N[C@H](C(=O)N[C@@H](Cc1ccc(-c2ccccn2)cc1)[C@@H](O)C[C@H](Cc1ccccc1)NC(=O)[C@@H](N1CCN(Cc2cccc(C)n2)C1=O)C(C)(C)C)C(C)(C)C | 1 | 30 | – | 5 | – | – | – | – | –
12 | COC(=O)N[C@H](C(=O)N[C@H](Cc1ccc(-c2ccccn2)cc1)C[C@H](O)[C@H](Cc1ccccc1)NC(=O)[C@@H](N1CCN(Cc2csc(-c3cccnc3)n2)C1=O)C(C)(C)C)C(C)(C)C | 4 | 15 | 7 | 2 | – | – | – | – | –
13 | COC(=O)N[C@H](C(=O)N[C@@H](Cc1ccc(-c2ccccn2)cc1)C[C@H](O)[C@H](Cc1ccccc1)NC(=O)[C@@H](N1CCN(Cc2csc(C)n2)C1=O)C(C)(C)C)C(C)(C)C | 1 | 94 | – | 10 | – | – | – | – | –
